A selection: hits, their analogues and other compounds. The true share with any hit is near 1.5%.
ABHD4 inh: inhibitors of mouse ABHD4. Q8VD66. purified mABHD4, FP-Rh probe fluorescence polarization. inhibition, % at 8.92 µM. 0.54% of 370,000 active;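 active = inhibition exceeding the mean over every tested compound plus 3 SD, cut at about 30% in these data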;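 also: 0% = plate median of compound wells and 100% = S159A mutant with DMSO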
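Test system: mABHD4 protein | Buffer or medium: HEPES pH 7.0 buffer, 150 mM NaCl, 0.01% Pluronic F-127 | Probe or stimulus: FP-Rh fluorescent activity-based probe, added after compound pre-incubation | Timing: Pre-incubation 45 min, probe exposure 60 min, at 25 °C | Technique: Fluorescence polarization, excitation 525 nm, emission 598 nm, BODIPY TMR filters | Repeats: Single well per compound (singlicate)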
TCR CD3 inh: inhibitors of human TCR-CD3 interaction; TAMRA-labeled TCR probe fluorescence, biochemical; inhibition, % at 9.4 µM; 0.37% of 360,000 active; AID 651800;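 also: recombinant mutant TCR 2C K166C tagged with TAMRA read by polarization; 0% = receptor in buffer alone and 100% = receptor with positive control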
HTRA1 inh: blocks human HTRA1 serine peptidase; recombinant HTRA1, FP-rhodamine activity-based probe, fluorescence polarization; inhibition, % at 5.96 µM; 0.5% of 340,000 active; in the data active = inhibition above about 36%;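 also: 0% = enzyme with DMSO and 100% = wells lacking enzyme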
DAGLB inh: diacylglycerol lipase beta (human) inhibition. 0.059% of 340,000 active. HEK293T DAGLB membrane lysate, EnzChek fluorogenic substrate. AID 504411. inhibition, % at 5.17 µM. Q8NCG7; in the data active = inhibition above about 34%;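 also: 0% = enzyme with vehicle and 100% = wells lacking enzyme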
SIAE inh: human SIAE inhibition, primary screen; SIAE FP-Rh probe binding, fluorescence polarization; 0.69% of 370,000 active; inhibition, % at 9.66 µM; Q9HAT2;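 active = inhibition above a cutoff: mean of compounds within the control limits plus 3 SD of those, cut at about 17% in these data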;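 also: 0% = plate median of compound wells and 100% = probe without SIAE protein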
Target sequence (Q9HAT2 whole entry, looked up): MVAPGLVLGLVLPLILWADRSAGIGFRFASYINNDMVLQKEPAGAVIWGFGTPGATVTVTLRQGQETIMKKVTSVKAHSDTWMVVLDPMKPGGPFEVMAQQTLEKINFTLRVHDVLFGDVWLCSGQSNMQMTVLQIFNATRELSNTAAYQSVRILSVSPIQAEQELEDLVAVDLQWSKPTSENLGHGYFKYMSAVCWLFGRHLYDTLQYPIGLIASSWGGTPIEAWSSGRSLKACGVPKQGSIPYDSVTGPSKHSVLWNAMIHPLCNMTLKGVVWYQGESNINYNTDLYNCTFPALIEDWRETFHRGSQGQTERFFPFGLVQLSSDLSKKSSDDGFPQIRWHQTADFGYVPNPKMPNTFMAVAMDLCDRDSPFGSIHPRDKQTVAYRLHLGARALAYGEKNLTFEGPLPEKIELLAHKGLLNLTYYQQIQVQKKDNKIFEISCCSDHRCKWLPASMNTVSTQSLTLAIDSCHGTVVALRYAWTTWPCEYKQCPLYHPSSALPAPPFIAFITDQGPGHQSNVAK
BSA TAMRA ctr: counter-screen for TCR-CD3 interaction inhibitors: BSA probe. shares compounds with TCR CD3 inh. TAMRA-labeled BSA probe fluorescence counterscreen. inhibition, % at 9.4 µM. 10% of 1,200 active. AID 652035; in the data active = inhibition above about 23%;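 also: 0% = buffer low control and 100% = reference high control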
TCR-CD3 inh conf: confirmation of human TCR-CD3 interaction inhibitors; shares compounds with TCR CD3 inh; TAMRA-labeled TCR probe fluorescence binding assay; inhibition, % at 9.4 µM; 48% of 1,200 active; AID 652036
Numbers without * were called inactive; . = no result shown. Rule as the data show it, unless noted: active = inhibition above about 19%; inactive = the rest.

SMILES	ABHD4 inh	TCR CD3 inh	HTRA1 inh	DAGLB inh	SIAE inh	BSA TAMRA ctr	TCR-CD3 inh conf
CS/C(N)=N/N=C/c1cc(Br)cc(Br)c1O	-3	35*	20	1	-2	14	36*
CCN=C1S/C(=C/c2cc(C)n(-c3ccc(Cl)cc3F)c2C)C(=O)N1CC	-11	.	.	.	5	.	.
O=c1oc2ccccc2cc1-c1nc2ccccc2o1	4	-7	-7	-3	-6	.	.
O=C(NN1C(=O)/C(=C/c2cccc(O)c2)SC1=S)c1ccccc1O	3	28*	6	7	-1	-17	17
Nc1ccc2nc(-c3cccc(-c4nc5ccc(N)cc5[nH]4)n3)[nH]c2c1	13	24*	5	3	-3	-50	47*
COc1cc(CNc2ccc(CNc3ncn[nH]3)cc2)ccc1OCC(=O)NC(C)(C)C	7	-5	4	2	4	.	.
COc1ccccc1NC(=O)C1=C(C)Nc2nc(-c3cccnc3)nn2C1c1ccccn1 (configuration not stated)	-4	-2	3	-2	-4	.	.
O=C(N/N=C/c1cc(Cl)cc([N+](=O)[O-])c1O)c1cccc(S(=O)(=O)N2CCOCC2)c1	23	41*	-3	16	12	-15	58*
O=C(NNC(=O)c1cc(Cl)ccc1O)c1cccc(S(=O)(=O)N2CCOCC2)c1	17	43*	21	6	13	-11	31*
CSC1=Nc2ccccc2N=C(N2CCCC2)C1	-4	8	.	.	5	.	.
COc1ccc(-c2csc(NC(C)=O)n2)cc1OC	1	7	0	1	-1	.	.
COc1cccc(/C=N/Nc2snc(SC)c2C#N)c1	15	-7	-4	0	12	.	.
COC(=O)c1cc2c(c3c4cc(OC)ccc4n(S(=O)(=O)c4ccc(OC)cc4)c13)C(=O)N(Cc1ccccc1)C2	4	-5	.	.	-5	.	.
Cc1ccccc1-c1nn[nH]n1	-2	-11	6	0	4	.	.
O=C(O)c1ccccc1/C=N/NC(=O)c1cc(-c2ccco2)nc2ccccc12	11	20*	20	3	11	-8	25*
Cc1ccc(C(=O)NNC(=O)c2ccc3ccccc3c2O)cc1	11	43*	-2	5	-2	-6	34*
Cc1ccc(C(=O)/C=C/NNC(=O)c2ccccc2O)cc1	10	19*	8	0	4	-11	12
Cc1c(Cl)cccc1NC(=O)c1cc(S(=O)(=O)N2CCOCC2)cn1C	6	4	-5	-1	-2	.	.
O=C(NN=C1CCCC1)c1ccccc1[N+](=O)[O-]	2	-1	2	2	6	.	.
COC(=O)C1=C(C)N(Cc2ccccc2C(F)(F)F)C(=NCc2ccc(OC)cc2)NC1CCc1ccccc1 (configuration not stated)	11	7	.	.	1	.	.
Cc1nn(CC(=O)NC(=O)NC2CCCC(C)C2C)c(=O)c(C#N)c1C (configuration not stated)	-6	24*	-1	2	4	-4	-3
CC1(C)CC2CC(C)(CN2S(=O)(=O)c2ccc(C(=O)Nc3ccc(S(=O)(=O)N4CCOCC4)cc3)cc2)C1 (configuration not stated)	-48	41*	-75	-5	-111	23*	56*
O=C1NC(Cc2cnc[nH]2)C(=O)N2CCCC12 (configuration not stated)	0	1	.	.	-11	.	.
C=CCn1c(-c2ccco2)n[nH]c1=S	-1	54*	6	2	-5	1	0
CC1=NN(C(=O)c2ccccc2Br)C(O)(c2ccc(Cl)cc2)C1 (configuration not stated)	2	28*	23	0	-8	-7	13
SMILES	ABHD4 inh	TCR CD3 inh	HTRA1 inh	DAGLB inh	SIAE inh	BSA TAMRA ctr	TCR-CD3 inh conf
COC(=O)C1CCCN(C(=O)C2CCN(S(=O)(=O)c3cccc4cccnc34)CC2)C1 (configuration not stated)	2	.	.	.	-5	.	.
O=C(c1ccccc1)c1ccc2nc(-c3ccc(NC(=O)c4ccccc4Br)cc3)[nH]c2c1	-88	34*	-82	1	-110	12	12
O=c1c(-c2c(O)cc(O)c3c(=O)cc(-c4ccc(O)cc4)oc23)c(-c2ccc(O)cc2)oc2cc(O)cc(O)c12	-71	31*	12	3	-36	-2	23*
Cn1c(=O)c(C(=O)NNC(=O)c2ccccc2F)c(O)c2ccccc21	0	33*	-5	12	2	0	28*
Cc1ccc2c(c1)C1CS(=O)(=O)N(CCc3ccccc3)CN1C2 (configuration not stated)	-1	.	.	.	-4	.	.
Cc1ccc(C(=O)NNC(=S)NC(=O)c2ccco2)cc1	0	10	5	0	2	.	.
O=C(Oc1cccc2cccnc12)c1cccc([N+](=O)[O-])c1	1	2	15	0	6	.	.
CCOC(=O)C1=CCN(S(=O)(=O)c2cccc(Cl)c2)C1c1cccc(F)c1 (configuration not stated)	-8	65*	.	.	-6	5	4
COc1ccc(C(=O)NNC(=O)c2ccc3ccccc3c2O)cc1	6	38*	4	4	14	-11	38*
CC(C)(C)OC(=O)NC(Cc1ccccc1)C1CC(C#N)C(=O)O1 (configuration not stated)	3	.	.	.	7	.	.
COc1c(-c2ccc(O)cc2)oc2cc(O)cc(O)c2c1=O	-2	32*	6	-2	6	-7	15
COC(=O)Cn1c(=NC(=O)c2cc(-c3cccs3)nc3ccccc23)sc2cc(S(N)(=O)=O)ccc21	-105	57*	-124	-1	-64	10	31*
O=C(NNC(=O)c1c(O)c2ccccc2[nH]c1=O)c1ccccc1Br	3	27*	5	3	-3	-11	14
O=C(CNS(=O)(=O)c1ccccc1)N1CCN(c2ccccn2)CC1	0	.	.	.	0	.	.
CN1C2=N[C@H](c3ccccc3)CC(=O)N2/C(=C\c2ccccc2)C1Cc1ccccc1 (some centres not stated)	-2	.	.	.	13	.	.
Cc1c(O)c2ccccc2n(-c2ccccc2)c1=O	-5	4	6	-1	2	.	.

Source: PubChem BioAssay
